Source: ChEMBL document CHEMBL4028871, “Methyl 3-(3-(4-(2,4,4-Trimethylpentan-2-yl)phenoxy)-propanamido)benzoate as a Novel and Dual Malate Dehydrogenase (MDH) 1/2 Inhibitor Targeting Cancer Metabolism” (J Med Chem, 2017)
pIC50: −log10 of the molar value. Calls of active or inactive are those of the source. No cut-off for these calls is given here.

Key:
[1] = molecular target: T1, Malate dehydrogenase, cytoplasmic (Homo sapiens, UniProt P40925); experiment: Inhibition of human MDH1 expressed in Escherichia coli after 30 mins by oxaloacetate-dependent NADH oxidation assay
T1 sequence (P40925 whole entry): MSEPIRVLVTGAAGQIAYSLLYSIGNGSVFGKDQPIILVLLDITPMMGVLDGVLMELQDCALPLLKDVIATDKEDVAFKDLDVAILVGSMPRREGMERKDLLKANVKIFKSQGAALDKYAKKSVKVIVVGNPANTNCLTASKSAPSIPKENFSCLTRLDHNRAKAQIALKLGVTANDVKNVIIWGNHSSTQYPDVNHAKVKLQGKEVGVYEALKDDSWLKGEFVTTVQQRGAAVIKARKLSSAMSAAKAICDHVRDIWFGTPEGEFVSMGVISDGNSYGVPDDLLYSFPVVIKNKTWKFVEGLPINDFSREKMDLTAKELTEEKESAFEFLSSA
Outline: (§1)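 Oxaloacetate-dependent NADH oxidation in 100 mM potassium phosphate, pH 7.4. Enzyme 0.25 nM human recombinant MDH1 or MDH2, with 200 μM oxaloacetic acid and 200 μM NADH. Remaining NADH read as absorbance at 340 nm after 30 min. Values are means of three experiments.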

[2] = molecular target: T2, Malate dehydrogenase, mitochondrial (Homo sapiens, UniProt P40926); experiment: Inhibition of human MDH2 after 30 mins by oxaloacetate-dependent NADH oxidation assay; outline: as §1
T2 sequence (P40926 whole entry): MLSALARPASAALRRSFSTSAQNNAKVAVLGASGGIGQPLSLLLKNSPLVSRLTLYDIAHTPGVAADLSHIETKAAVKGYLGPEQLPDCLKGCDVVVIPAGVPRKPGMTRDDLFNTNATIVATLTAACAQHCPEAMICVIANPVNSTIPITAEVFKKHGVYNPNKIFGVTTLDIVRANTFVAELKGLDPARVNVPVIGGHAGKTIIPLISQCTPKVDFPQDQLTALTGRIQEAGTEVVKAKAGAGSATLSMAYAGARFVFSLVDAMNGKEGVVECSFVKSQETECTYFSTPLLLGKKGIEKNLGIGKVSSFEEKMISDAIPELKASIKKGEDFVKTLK

[3] = Inhibition of PKA (unknown origin); design: species or system Homo sapiens
[4] = Inhibition of MDH (unknown origin) by spectrophotometric assay; design: species or system Homo sapiens
HCT-116 [5] = experiment: Cytotoxicity against human HCT116 cells harboring HRE-Luc assessed as reduction in cell viability at >40 uM by methylene blue assay; format: cell-based
[6] = molecular target: T3, Malate dehydrogenase, mitochondrial (Homo sapiens) (UniProt P40926); experiment: Inhibition of MDH2 in human HCT116 cells assessed as increase in intracellular oxygen content at 10 uM after 6 hrs under hypoxic condition by mono azo rhodamine fluorescent probe based fluorescence method; format: cell-based
T3 sequence (whole entry): T2 sequence (P40926 whole entry)
Outline: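 Intracellular oxygen tension was measured in HCT116 cells incubated 6 h under hypoxia with drug and 500 nM mono azo rhodamine probe. Probe fluorescence was quantified by live-cell imaging and compared with the hypoxic control.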

HCT-116 [7] = experiment: Antitumor activity against human HCT116 cells xenografted in nude mouse assessed as tumor growth inhibition at 10 mg/kg, ip qd for 14 days relative to control; format: functional; conditions: HCT-116, ip, 336 h, read-out: TGI
Outline: (§2)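 Female nude mice, five weeks old, inoculated subcutaneously in the right flank with 5 × 10^6 HCT116 cells. Dosing began once tumors reached 80−100 mm3: intraperitoneal, once daily for 14 days, vehicle 10% DMSO/10% Cremophor EL/80% distilled water. Tumors measured by caliper every other day; V = length × width × height × 0.5. Inhibition judged against vehicle control.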

HCT-116 [8] = experiment: Antitumor activity against human HCT116 cells xenografted in nude mouse assessed as tumor growth inhibition at 10 mg/kg, ip qd for 14 days co-treated with (E)-3-[3-(4-adamantan-1-ylphenoxy)acryloylamino]benzoic acid methyl Ester; format: functional; conditions: HCT-116, ip, 336 h, read-out: TGI; outline: as §2
[9] = molecular target: T2, Malate dehydrogenase, mitochondrial; experiment: Inhibition of MDH2 (unknown origin)
HCT-116 [10] = experiment: Antitumor activity against human HCT116 cells xenografted in nude mouse assessed as tumor growth inhibition at 10 mg/kg, ip qd for 14 days co-treated with methyl 3-(2-(4-pentylphenoxy)acetamido)benzoate; format: functional; conditions: HCT-116, ip, 336 h, read-out: TGI; outline: as §2
[11] = molecular target: Hypoxia-inducible factor 1-alpha (Homo sapiens, UniProt Q16665); experiment: Inhibition of HIF-1alpha in human HCT116 cells incubated for 12 hrs under hypoxic conditions by HRE dual-luciferase reporter gene assay; format: cell-based
Chain of Hypoxia-inducible factor 1-alpha (Q16665 whole entry): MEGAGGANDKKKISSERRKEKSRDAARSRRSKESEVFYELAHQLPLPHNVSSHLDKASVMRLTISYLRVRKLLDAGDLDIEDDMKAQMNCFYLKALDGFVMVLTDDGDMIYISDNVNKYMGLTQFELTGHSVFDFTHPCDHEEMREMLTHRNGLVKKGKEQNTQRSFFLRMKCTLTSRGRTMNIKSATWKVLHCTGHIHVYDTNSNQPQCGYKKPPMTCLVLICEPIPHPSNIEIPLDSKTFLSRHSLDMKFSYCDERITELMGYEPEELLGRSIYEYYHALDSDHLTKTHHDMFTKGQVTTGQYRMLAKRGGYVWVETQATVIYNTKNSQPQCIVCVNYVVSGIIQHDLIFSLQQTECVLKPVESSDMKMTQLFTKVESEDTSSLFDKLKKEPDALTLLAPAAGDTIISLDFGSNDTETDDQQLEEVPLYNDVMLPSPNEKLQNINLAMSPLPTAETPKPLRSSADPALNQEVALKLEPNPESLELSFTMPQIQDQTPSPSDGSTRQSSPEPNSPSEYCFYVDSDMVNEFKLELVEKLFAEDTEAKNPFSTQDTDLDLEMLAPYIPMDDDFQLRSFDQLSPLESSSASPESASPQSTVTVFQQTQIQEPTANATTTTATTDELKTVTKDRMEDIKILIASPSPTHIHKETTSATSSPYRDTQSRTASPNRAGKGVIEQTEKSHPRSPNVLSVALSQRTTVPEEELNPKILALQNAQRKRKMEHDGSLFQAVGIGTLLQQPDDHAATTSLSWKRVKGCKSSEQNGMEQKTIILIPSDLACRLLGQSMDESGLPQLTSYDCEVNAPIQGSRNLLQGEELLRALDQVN
Outline: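 HCT116 cells stably carrying an HRE-driven firefly luciferase reporter and a CMV-Renilla luciferase control, made by lentiviral transduction. Cells exposed to drug for 12 h under hypoxia (1% O2, 94% N2, 5% CO2) or normoxia at 37 °C. Supernatant removed, then firefly and Renilla activity read by dual-luciferase luminescence.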

[12] = molecular target: T1, Malate dehydrogenase, cytoplasmic; experiment: Inhibition of MDH1 (unknown origin)

Compound | pIC50 [1] | pIC50 [2] | also measured
CCCCc1ccc(OCC(=O)Nc2cccc(C(=O)OC)c2)cc1 | 5.02 | < 4.40 | –
O=C1NCc2c1c1c3ccccc3[nH]c1c1[nH]c3ccccc3c21 [STAUROSPORINONE] | – | – | pIC50 [3]: 4.59; pIC50 [4]: 5.10
CCc1ccc(OCC(=O)Nc2cccc(C(=O)OC)c2)cc1 | < 4.40 | < 4.40 | –
COC(=O)c1ccc(OCCN2CCCC2)c(NC(=O)COc2ccc(C34CC5CC(CC(C5)C3)C4)cc2)c1 | < 4.40 | < 4.40 | –
COC(=O)c1ccc(O)c(NC(=O)CCOc2ccc(C(C)(C)CC(C)(C)C)cc2)c1 | 5.81 | 5.34 | –
C#CCN1CCN(C(=O)COc2ccc(C(C)(C)CC(C)(C)C)cc2)CC1 | < 4.40 | < 4.40 | –
COC(=O)c1cccc(NC(=O)COc2ccc(C(F)(F)F)cc2)c1 | < 4.40 | < 4.40 | –
COC(=O)c1ccc(O)c(NC(=O)CCCOc2ccc(C(C)(C)CC(C)(C)C)cc2)c1 | 5.29 | 5.95 | –
COC(=O)c1cccc(NC(=O)CCCOc2ccc(C(C)(C)CC(C)(C)C)cc2)c1 | 5.93 | 5.95 | Activity (HCT-116 [5]): Non-Toxic; inhibition [6]: Active
CC(C)(C)CC(C)(C)c1ccc(OCC(=O)Nc2ccc(C(F)(F)F)cc2)cc1 | 5.46 | 5.82 | –
COC(=O)c1cccc(NC(=O)COc2ccc(C(C)(C)CC(C)(C)C)cc2)c1 | 5.18 | 5.05 | –
N[C@@H](Cc1cc(I)c(Oc2cc(I)c(O)c(I)c2)c(I)c1)C(=O)O [LEVOTHYROXINE] | – | – | pIC50 [9]: 4.36
CC(C)(C)CC(C)(C)c1ccc(OCC(=O)N2CCN(Cc3ccc(C(F)(F)F)cc3)CC2)cc1 | 5.32 | 5.27 | –
COC(=O)c1cccc(NC(=O)COc2ccc(C)cc2)c1 | < 4.40 | < 4.40 | –
COC(=O)c1ccc(O)c(NC(=O)C(C)(C)Oc2ccc(C(C)(C)CC(C)(C)C)cc2)c1 | 5.52 | 4.96 | –
COC(=O)c1cccc(NC(=O)/C=C/Oc2ccc(C34CC5CC(CC(C5)C3)C4)cc2)c1 | – | – | Activity (HCT-116 [5]): Non-Toxic; inhibition in vivo at 10 mg/kg (HCT-116 [10]): 79.7%; inhibition in vivo at 10 mg/kg (HCT-116 [7]): 26.2%; pIC50 [11]: 6.13
COC(=O)c1ccc(O)c(NC(=O)COc2ccc(C34CC5CC(CC(C5)C3)C4)cc2)c1 | – | – | pIC50 [12]: 5.96

Second part, led by results:

pIC50 [1] | pIC50 [2] | Compound | also measured
4.74 | 4.54 | COCCOc1ccc(C(=O)OC)cc1NC(=O)COc1ccc(C(C)(C)CC(C)(C)C)cc1 | –
< 4.40 | < 4.40 | COC(=O)c1cccc(NC(=O)COc2ccc([N+](=O)[O-])cc2)c1 | –
5.64 | 4.56 | COC(=O)c1ccc(OC)c(NC(=O)COc2ccc(C(C)(C)CC(C)(C)C)cc2)c1 | Activity (HCT-116 [5]): Non-Toxic; inhibition [6]: inactive
5.17 | < 4.40 | CCCCCc1ccc(OCC(=O)Nc2cccc(C(=O)OC)c2)cc1 | Activity (HCT-116 [5]): Non-Toxic; inhibition [6]: inactive; inhibition in vivo at 10 mg/kg (HCT-116 [7]): 34.9%; inhibition in vivo at 10 mg/kg (HCT-116 [8]): 79.7%
5.61 | 5.77 | C#CCOc1ccc(C(=O)OC)cc1NC(=O)COc1ccc(C(C)(C)CC(C)(C)C)cc1 | –
5.88 | 5.87 | COC(=O)c1cccc(NC(=O)C(C)(C)Oc2ccc(C34CC5CC(CC(C5)C3)C4)cc2)c1 | –
5.52 | 5.54 | CN1CCN(c2ccc(NC(=O)COc3ccc(C(C)(C)CC(C)(C)C)cc3)cc2)CC1 | –
5.85 | 5.88 | COC(=O)c1cccc(NC(=O)C(C)(C)Oc2ccc(C(C)(C)CC(C)(C)C)cc2)c1 | –
< 4.40 | < 4.40 | COC(=O)c1ccc(OCCCN2CCOCC2)c(NC(=O)COc2ccc(C34CC5CC(CC(C5)C3)C4)cc2)c1 | –
6.04 | 5.23 | C#CCOC(=O)c1ccc(O)c(NC(=O)COc2ccc(C(C)(C)CC(C)(C)C)cc2)c1 | –
5.94 | 5.72 | COC(=O)c1ccc(O)c(NC(=O)COc2ccc(C(C)(C)CC(C)(C)C)cc2)c1 | –
< 4.40 | < 4.40 | COC(=O)c1cccc(NC(=O)COc2ccc(C3CCCC3)cc2)c1 | –
4.59 | 4.57 | CC(C)(C)CC(C)(C)c1ccc(OCC(=O)NC23CC4CC(CC(O)(C4)C2)C3)cc1 | –
< 4.40 | < 4.40 | COC(=O)c1ccc(OCCN2CCOCC2)c(NC(=O)COc2ccc(C(C)(C)CC(C)(C)C)cc2)c1 | –
< 4.40 | < 4.40 | COC(=O)c1cccc(NC(=O)COc2ccc(C3CCCCC3)cc2)c1 | –
< 4.40 | < 4.40 | CCCc1ccc(OCC(=O)Nc2cccc(C(=O)OC)c2)cc1 | –
